In ChEMBL document CHEMBL1123281, “Synthesis and rat lens aldose reductase inhibitory activity of some benzopyran-2-ones” (J Med Chem, 1986):

The compounds below were run against T1, Aldo-keto reductase family 1 member B1 (Rattus norvegicus, UniProt P07943) (assay: Compound was tested for inhibitory concentration against rat lens aldose reductase (uncompetitive inhibition type)).

| IC50 [µM] | Structure (SMILES) |
| --- | --- |
| 0.6 | O=C(O)Cc1cc(=O)oc2ccccc12 |
| 11 | COc1ccc2c(C(=O)O)cc(=O)oc2c1 |
| 10 | NC(=O)Cc1cc(=O)oc2cc(O)ccc12 |
| 4.4 | COc1ccc2c(/C=C/C(=O)O)cc(=O)oc2c1 |
| 38 | COC(=O)Cc1cc(=O)oc2cc(O)ccc12 |
| 10 | Cc1cc(=O)oc2c(O)c(O)ccc12 [4-METHYLDAPHNETIN] |
| 0.24 | CCc1ccc2c(CC(=O)O)cc(=O)oc2c1 |
| 0.14 | O=C(O)Cc1cc(=O)oc2c1ccc1ccccc12 |
| 0.56 | O=C(O)Cc1cc(=O)oc2cc(Cl)ccc12 |
| 0.02 | O=C(O)Cc1cc(=O)oc2ccc3ccccc3c12 |

These compounds were tested against T1, Aldo-keto reductase family 1 member B1 (assay: Compound was tested for inhibitory concentration against rat lens aldose reductase (noncompetitive inhibition type)).
In short: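 Crude supernatant from 50 rat lenses homogenized in distilled water, centrifuged 10 000 rpm, 10 min, 0–5 °C. Read-out was NADPH decrease at 340 nm over 5 min in 0.1 M phosphate pH 6.2, 0.104 mM NADPH, 10 mM DL-glyceraldehyde. IC50 came from least-squares log dose–response fits, using ≥4 concentrations ×4 replicates. Inhibition type was read from double-reciprocal plots with 0.0625–1.0 mM substrate.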

| IC50 [µM] | Structure (SMILES) |
| --- | --- |
| 61 | CC(=O)Oc1ccc2c(CC(=O)O)cc(=O)oc2c1 |
| 0.15 | O=C(O)Cc1cc(=O)oc2cc(O)ccc12 |
| 2.1 | COc1ccc2c(CCC(=O)O)cc(=O)oc2c1 |
| 32 | O=C(O)Cc1cccc2ccccc12 |
| 17 | Cc1cc(=O)oc2cc(O)cc(O)c12 [5,7-DIHYDROXY-4-METHYLCOUMARIN] |
| 0.37 | COc1ccc2c(CC(=O)O)cc(=O)oc2c1 |
| 62 | Cc1cc(=O)oc2cc(O)ccc12 [HYMECROMONE] |
| 0.26 | O=C(O)Cc1cc(=O)oc2cc(O)cc(O)c12 |

Each compound was assayed against Aldo-keto reductase family 1 member B1 (Rattus norvegicus) (UniProt P07943) (assay: Compound was tested for percent inhibition at 10 e-4 M against rat lens aldose reductase).
In short: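 Single-concentration screen at 100 μM against crude rat lens supernatant. The reaction mix was 0.1 M phosphate pH 6.2, 0.104 mM NADPH and 10 mM DL-glyceraldehyde, started with substrate. NADPH loss was followed at 340 nm for 5 min, with inhibitor included in the blanks. Percent inhibition compares the rate with a substrate-only control. Final Me2SO was ≤1%.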

| inhibition [%] | Structure (SMILES) |
| --- | --- |
| 21 | COc1ccc2c(C)cc(=O)oc2c1 |
| 10 | Cc1cc(=O)oc2cc(Cl)ccc12 |
| 19 | Cc1cc(=O)oc2ccccc12 |
| 16 | CCc1ccc2c(C)cc(=O)oc2c1 |
| 13 | CC(=O)Oc1ccc2c(C)cc(=O)oc2c1 |
| 22 | Cc1cc(=O)oc2ccc(O)cc12 |
